In ChEMBL document CHEMBL1955778, “Design and synthesis of novel 7-aminoquinazoline derivatives: antitumor and anticonvulsant activities” (Bioorg Med Chem Lett, 2012):

Legend:
Type in all cases: functional
OVCAR-5 = assay: Growth inhibition of human OVCAR5 cells at 10 uM relative to control; conditions: read-out: GI
Summary of the method: (§1)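 Each cell line in a 60-line human tumour panel exposed to one 10 μM concentration. Growth inhibition percentage computed as 100 minus the percentage activity relative to control.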

Malme-3M = assay: Growth inhibition of human MALME-3M cells at 10 uM relative to control; conditions: read-out: GI; summary of the method: as §1
NCI-H522 = assay: Growth inhibition of human NCI-H522 cells at 10 uM relative to control; conditions: read-out: GI; summary of the method: as §1
SF-539 = assay: Growth inhibition of human SF539 cells at 10 uM relative to control; conditions: read-out: GI; summary of the method: as §1
UO-31 = assay: Growth inhibition of human UO31 cells at 10 uM relative to control; conditions: read-out: GI
Summary of the method: (§2)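 Single-dose screen across the 60-cell-line human tumor panel at 10 μM. Growth inhibition is reported as a percentage, taken as 100 minus the % growth relative to untreated control.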

HOP-62 = assay: Growth inhibition of human HOP62 cells at 10 uM relative to control; conditions: read-out: GI; summary of the method: as §1
CAKI-1 = assay: Growth inhibition of human CAKI-1 cells at 10 uM relative to control; conditions: read-out: GI; summary of the method: as §1
SNB-75 = assay: Growth inhibition of human SNB75 cells at 10 uM relative to control; conditions: read-out: GI; summary of the method: as §2
CCRF-CEM = assay: Growth inhibition of human CCRF-CEM cells at 10 uM relative to control; conditions: read-out: GI; summary of the method: as §1
RPMI-8226 = assay: Growth inhibition of human RPMI8226 cells at 10 uM relative to control; conditions: read-out: GI; summary of the method: as §1
PC-3 = assay: Growth inhibition of human PC3 cells at 10 uM relative to control; conditions: read-out: GI; summary of the method: as §1
T47D = assay: Growth inhibition of human T47D cells at 10 uM relative to control; conditions: read-out: GI; summary of the method: as §2
BT-549 = assay: Growth inhibition of human BT549 cells at 10 uM relative to control; conditions: read-out: GI; summary of the method: as §1
SK-OV-3 = assay: Growth inhibition of human SKOV3 cells at 10 uM relative to control; conditions: read-out: GI; summary of the method: as §1
SF-268 = assay: Growth inhibition of human SF268 cells at 10 uM relative to control; conditions: read-out: GI; summary of the method: as §1
SNB-19 = assay: Growth inhibition of human SNB19 cells at 10 uM relative to control; conditions: read-out: GI; summary of the method: as §2
NCI-H322M = assay: Growth inhibition of human NCI-H322M cells at 10 uM relative to control; conditions: read-out: GI; summary of the method: as §1
KM12 = assay: Growth inhibition of human KM12 cells at 10 uM relative to control; conditions: read-out: GI; summary of the method: as §1
SF-295 = assay: Growth inhibition of human SF295 cells at 10 uM relative to control; conditions: read-out: GI; summary of the method: as §1
EKVX = assay: Growth inhibition of human EKVX cells at 10 uM relative to control; conditions: read-out: GI; summary of the method: as §1
A498 = assay: Growth inhibition of human A498 cells at 10 uM relative to control; conditions: read-out: GI; summary of the method: as §1
MDA-MB-435 = assay: Growth inhibition of human MDA-MB-435 cells at 10 uM relative to control; conditions: read-out: GI; summary of the method: as §1
U-251 = assay: Growth inhibition of human U251 cells at 10 uM relative to control; conditions: read-out: GI; summary of the method: as §2
HCC 2998 = assay: Growth inhibition of human HCC2998 cells at 10 uM relative to control; conditions: read-out: GI; summary of the method: as §1
M14 = assay: Growth inhibition of human M14 cells at 10 uM relative to control; conditions: read-out: GI; summary of the method: as §1
HCT-15 = assay: Growth inhibition of human HCT15 cells at 10 uM relative to control; conditions: read-out: GI; summary of the method: as §1
UACC-62 = assay: Growth inhibition of human UACC62 cells at 10 uM relative to control; conditions: read-out: GI; summary of the method: as §2
TK-10 = assay: Growth inhibition of human TK10 cells at 10 uM relative to control; conditions: read-out: GI; summary of the method: as §2
SN12C = assay: Growth inhibition of human SN12C cells at 10 uM relative to control; conditions: read-out: GI; summary of the method: as §2
HCT-116 = assay: Growth inhibition of human HCT116 cells at 10 uM relative to control; conditions: read-out: GI; summary of the method: as §1
SK-MEL-5 = assay: Growth inhibition of human SK-MEL-5 cells at 10 uM relative to control; conditions: read-out: GI; summary of the method: as §1
Mus musculus [1] = assay: Anticonvulsant activity in mouse assessed as protection against maximal electroshock-induced seizure at 1 mmol/kg, ip administered 30 min prior to maximal electroshock-challenge measured after 60 mins relative to control
OVCAR-8 = assay: Growth inhibition of human OVCAR8 cells at 10 uM relative to control; conditions: read-out: GI; summary of the method: as §1
K562 = assay: Growth inhibition of human K562 cells at 10 uM relative to control; conditions: read-out: GI; summary of the method: as §1
MCF7 = assay: Growth inhibition of human MCF7 cells at 10 uM relative to control; conditions: read-out: GI; summary of the method: as §1
MDA-MB-468 = assay: Growth inhibition of human MDA-MB-468 cells at 10 uM relative to control; conditions: read-out: GI; summary of the method: as §1
Mus musculus [2] = assay: Anticonvulsant activity in mouse assessed as protection against strychnine-induced seizure at 1 mmol/kg, ip administered 30 min prior to strychnine-challenge measured after 60 mins relative to control
ACHN = assay: Growth inhibition of human ACHN cells at 10 uM relative to control; conditions: read-out: GI; summary of the method: as §1
MOLT-4 = assay: Growth inhibition of human MOLT4 cells at 10 uM relative to control; conditions: read-out: GI; summary of the method: as §1
A549 = assay: Growth inhibition of human A549 cells at 10 uM relative to control; conditions: read-out: GI; summary of the method: as §1
OVCAR-4 = assay: Growth inhibition of human OVCAR4 cells at 10 uM relative to control; conditions: read-out: GI; summary of the method: as §1
Mus musculus [3] = assay: Anticonvulsant activity in mouse assessed as protection against pentylenetetrazol-induced seizure at 1 mmol/kg, ip administered 30 min prior to pentylenetetrazol-challenge measured after 60 mins relative to control
SR = assay: Growth inhibition of human SR cells at 10 uM relative to control; conditions: read-out: GI; summary of the method: as §2
HL-60(TB) = assay: Growth inhibition of human HL-60(TB) cells at 10 uM relative to control; conditions: read-out: GI
Summary of the method: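 Single-dose screen at 10 μM across the 60-cell-line tumour panel. Percent growth inhibition = 100 minus percent growth activity relative to untreated control.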

`Cc1ccccc1-n1c(C)nc2cc(N)ccc2c1=S` was tested, and the inhibition of growth at 10 µM (OVCAR-5) was 10%, the inhibition of growth at 10 µM (Malme-3M) was 17% and the inhibition of growth at 10 µM (NCI-H522) was 4%. The inhibition of growth at 10 µM (SF-539) was 2%, the inhibition of growth at 10 µM (UO-31) was 22% and the inhibition of growth at 10 µM (HOP-62) was 5.5%. For the same compound, the inhibition of growth at 10 µM (CAKI-1) was 5%, the inhibition of growth at 10 µM (SNB-75) was 15.5% and the inhibition of growth at 10 µM (CCRF-CEM) was 9.5%. For the same compound, the inhibition of growth at 10 µM (RPMI-8226) was 4%, the inhibition of growth at 10 µM (PC-3) was 9.5% and the inhibition of growth at 10 µM (T47D) was 11%. It also gave an inhibition of growth at 10 µM (BT-549) of 8%, an inhibition of growth at 10 µM (SK-OV-3) of 5% and an inhibition of growth at 10 µM (SF-268) of 10.6%. The inhibition of growth at 10 µM (SNB-19) was 2%, the inhibition of growth at 10 µM (NCI-H322M) was 11.1% and the inhibition of growth at 10 µM (KM12) was 8.3%. It also gave an inhibition of growth at 10 µM (SF-295) of 16.6%, an inhibition of growth at 10 µM (EKVX) of 15.2% and an inhibition of growth at 10 µM (A498) of 20%. For the same compound, the inhibition of growth at 10 µM (MDA-MB-435) was 9.8%, the inhibition of growth at 10 µM (U-251) was 6% and the inhibition of growth at 10 µM (HCC 2998) was 16.6%. The inhibition of growth at 10 µM (M14) was 4%, the inhibition of growth at 10 µM (HCT-15) was 2.5% and the inhibition of growth at 10 µM (UACC-62) was 9%. For the same compound, the inhibition of growth at 10 µM (TK-10) was 10%.
Work on `Cc1ccccc1-n1c(C)nc2cc(NC(=O)c3ccccc3)ccc2c1=O` yielded an inhibition of growth at 10 µM (SN12C) of 15%, an inhibition of growth at 10 µM (OVCAR-5) of 12% and an inhibition of growth at 10 µM (HCT-116) of 3.2%. For the same compound, the inhibition of growth at 10 µM (Malme-3M) was 6%, the inhibition of growth at 10 µM (SK-MEL-5) was 17% and the Activity (Mus musculus [1]) was 33%. For the same compound, the inhibition of growth at 10 µM (SF-539) was 10%, the inhibition of growth at 10 µM (OVCAR-8) was 5% and the inhibition of growth at 10 µM (UO-31) was 2.5%. The inhibition of growth at 10 µM (K562) was 9%, the inhibition of growth at 10 µM (MCF7) was 7% and the inhibition of growth at 10 µM (HOP-62) was 5%. The inhibition of growth at 10 µM (CAKI-1) was 4%, the inhibition of growth at 10 µM (SNB-75) was 21.2% and the inhibition of growth at 10 µM (RPMI-8226) was 2%. It also gave an inhibition of growth at 10 µM (MDA-MB-468) of 2%, an Activity (Mus musculus [2]) of 0% and an inhibition of growth at 10 µM (PC-3) of 8%. For the same compound, the inhibition of growth at 10 µM (T47D) was 28%, the inhibition of growth at 10 µM (ACHN) was 24% and the inhibition of growth at 10 µM (BT-549) was 18%. The inhibition of growth at 10 µM (MOLT-4) was 8.2%, the inhibition of growth at 10 µM (A549) was 11% and the inhibition of growth at 10 µM (SNB-19) was 14%. The inhibition of growth at 10 µM (KM12) was 26.6%, the inhibition of growth at 10 µM (SF-295) was 29% and the inhibition of growth at 10 µM (EKVX) was 11.1%. The inhibition of growth at 10 µM (A498) was 23%, the inhibition of growth at 10 µM (OVCAR-4) was 17.3% and the inhibition of growth at 10 µM (MDA-MB-435) was 16.3%. The inhibition of growth at 10 µM (U-251) was 9%, the Activity (Mus musculus [3]) was 33% and the inhibition of growth at 10 µM (SR) was 3.5%. The inhibition of growth at 10 µM (M14) was 12%, the inhibition of growth at 10 µM (HCT-15) was 3.7% and the inhibition of growth at 10 µM (UACC-62) was 23%. For the same compound, the inhibition of growth at 10 µM (HL-60(TB)) was 6% and the inhibition of growth at 10 µM (TK-10) was 24%.
